Active and inactive are the calls of the source. No cut-off for these calls is given here.
Assays:
[1] = Inhibition of N-terminal His-tagged Trypanosoma brucei pteridine reductase 1 using di-hydrobiopterine as substrate measured at 1 min interval for 50 mins in presence of NADPH
Procedure, shortened: (§1)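 Photometric PTR1 assay with NADPH and dihydrobiopterin substrate. H₄B formation is coupled non-enzymatically to cytochrome c reduction, read as signal increase at 550 nm.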

[2] = test system: Leishmania infantum; assay: Growth inhibition of luciferase expressing Leishmania infantum axenic amastigotes infected in human THP1 cells at 10 uM measured after 72 hrs by steady-glo luminescence assay relative to control; assay type: organism-based; details: leishmania infantum, 72 h, 10 µM
[3] = target: Cytochrome P450 2C9 (Homo sapiens, UniProt P11712); assay: Inhibition of human CYP2C9 expressed in baculovirus infected insect cells using beetle D-luciferin as substrate preincubated for 30 mins followed by NADPH addition and measured after 30 mins by CYP450-Glo assay
Cytochrome P450 2C9, sequence (P11712 whole entry): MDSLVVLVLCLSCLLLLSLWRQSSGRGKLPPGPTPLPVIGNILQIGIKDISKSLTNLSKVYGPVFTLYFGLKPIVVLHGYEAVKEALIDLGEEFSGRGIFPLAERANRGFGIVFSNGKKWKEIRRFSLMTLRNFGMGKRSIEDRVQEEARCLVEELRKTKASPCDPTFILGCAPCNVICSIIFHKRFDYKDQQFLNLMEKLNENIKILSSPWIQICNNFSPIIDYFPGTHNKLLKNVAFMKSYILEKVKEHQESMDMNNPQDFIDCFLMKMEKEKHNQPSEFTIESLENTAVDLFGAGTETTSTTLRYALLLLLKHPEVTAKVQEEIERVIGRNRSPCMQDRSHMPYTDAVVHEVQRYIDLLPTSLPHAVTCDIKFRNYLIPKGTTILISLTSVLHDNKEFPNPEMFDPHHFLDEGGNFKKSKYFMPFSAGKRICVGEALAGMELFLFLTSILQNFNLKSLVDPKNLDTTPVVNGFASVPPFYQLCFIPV

[4] = test system: Trypanosoma cruzi; assay: Growth inhibition of trypomastigote form of Trypanosoma cruzi Y infected in human U2OS cells at 50 uM measured after 72 hrs by DRAQ5 DNA dye based confocal microscopic analysis relative to control; assay type: organism-based; details: for inhibition at 50 µM: Trypanosoma cruzi, Y, U2OS, read-out: GI
[5] = target: T1, Pteridine reductase 1 (Leishmania major, UniProt Q01782); assay: Inhibition of Leishmania major pteridine reductase 1 using di-hydrobiopterine as substrate in presence of NADPH; procedure, shortened: as §1
T1 sequence (Q01782 whole entry): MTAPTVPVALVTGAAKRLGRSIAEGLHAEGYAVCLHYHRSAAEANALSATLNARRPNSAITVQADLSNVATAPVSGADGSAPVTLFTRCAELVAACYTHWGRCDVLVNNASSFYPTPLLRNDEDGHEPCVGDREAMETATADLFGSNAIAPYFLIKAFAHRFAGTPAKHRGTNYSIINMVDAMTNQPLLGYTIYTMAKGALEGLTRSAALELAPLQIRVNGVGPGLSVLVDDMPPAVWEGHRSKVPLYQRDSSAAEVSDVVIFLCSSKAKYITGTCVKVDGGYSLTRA

[6] = Cytotoxicity against human U2OS cells assessed as reduction in cell number; assay type: cell-based
[7] = target: Cytochrome P450 2D6 (Homo sapiens, UniProt P10635); assay: Inhibition of human CYP2D6 expressed in baculovirus infected insect cells using beetle D-luciferin as substrate preincubated for 30 mins followed by NADPH addition and measured after 30 mins by CYP450-Glo assay
Cytochrome P450 2D6, sequence (P10635 whole entry): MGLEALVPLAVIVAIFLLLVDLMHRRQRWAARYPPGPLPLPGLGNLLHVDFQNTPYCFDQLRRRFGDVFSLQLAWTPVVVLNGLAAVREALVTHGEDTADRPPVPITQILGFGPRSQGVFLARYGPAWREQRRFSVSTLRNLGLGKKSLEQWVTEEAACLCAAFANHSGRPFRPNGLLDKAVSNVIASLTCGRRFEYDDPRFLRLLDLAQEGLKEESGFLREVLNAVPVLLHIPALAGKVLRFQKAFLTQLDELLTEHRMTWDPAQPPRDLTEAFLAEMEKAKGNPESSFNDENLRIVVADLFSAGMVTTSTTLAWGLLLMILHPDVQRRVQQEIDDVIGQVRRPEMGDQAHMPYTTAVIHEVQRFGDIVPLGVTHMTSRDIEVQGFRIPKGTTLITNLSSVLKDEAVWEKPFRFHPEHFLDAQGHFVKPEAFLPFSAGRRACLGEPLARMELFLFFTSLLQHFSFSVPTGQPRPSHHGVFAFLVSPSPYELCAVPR

[8] = target: T2, Cytochrome P450 1A2 (Homo sapiens, UniProt P05177); assay: Inhibition of human CYP1A2 expressed in baculovirus infected insect cells using beetle D-luciferin as substrate preincubated for 30 mins followed by NADPH addition and measured after 30 mins by CYP450-Glo assay
T2 sequence (P05177 whole entry): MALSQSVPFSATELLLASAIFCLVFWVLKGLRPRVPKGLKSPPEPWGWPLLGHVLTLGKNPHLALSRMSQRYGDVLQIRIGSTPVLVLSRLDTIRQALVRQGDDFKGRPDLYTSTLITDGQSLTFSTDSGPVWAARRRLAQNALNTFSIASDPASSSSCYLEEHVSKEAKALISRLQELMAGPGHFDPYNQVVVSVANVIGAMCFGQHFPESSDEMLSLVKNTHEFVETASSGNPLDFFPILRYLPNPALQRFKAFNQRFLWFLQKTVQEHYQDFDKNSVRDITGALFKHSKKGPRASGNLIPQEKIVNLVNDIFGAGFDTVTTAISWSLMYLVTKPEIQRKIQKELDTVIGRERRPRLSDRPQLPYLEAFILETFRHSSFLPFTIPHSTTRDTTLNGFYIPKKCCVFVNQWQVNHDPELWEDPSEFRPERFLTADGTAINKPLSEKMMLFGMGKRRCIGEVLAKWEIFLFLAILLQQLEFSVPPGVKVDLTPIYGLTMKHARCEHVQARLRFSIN

[9] = target: T3, Pteridine reductase 1 (Leishmania major) (UniProt Q01782); assay: Inhibition of Leishmania major pteridine reductase 1 at 50 uM using di-hydrobiopterine as substrate in presence of NADPH relative to control; procedure, shortened: as §1
T3 sequence (whole entry): T1 sequence (Q01782 whole entry)

[10] = test system: Trypanosoma brucei; assay: Growth inhibition of Trypanosoma brucei bloodstream forms at 10 uM measured after 72 hrs by resazurin-based fluorescence assay relative to control; assay type: organism-based; details: for inhibition at 10 µM: Trypanosoma brucei, read-out: GI
[11] = target: Cytochrome P450 3A4 (Homo sapiens, UniProt P08684); assay: Inhibition of human CYP3A4 expressed in baculovirus infected insect cells using beetle D-luciferin as substrate preincubated for 30 mins followed by NADPH addition and measured after 30 mins by CYP450-Glo assay
Cytochrome P450 3A4, sequence (P08684 whole entry): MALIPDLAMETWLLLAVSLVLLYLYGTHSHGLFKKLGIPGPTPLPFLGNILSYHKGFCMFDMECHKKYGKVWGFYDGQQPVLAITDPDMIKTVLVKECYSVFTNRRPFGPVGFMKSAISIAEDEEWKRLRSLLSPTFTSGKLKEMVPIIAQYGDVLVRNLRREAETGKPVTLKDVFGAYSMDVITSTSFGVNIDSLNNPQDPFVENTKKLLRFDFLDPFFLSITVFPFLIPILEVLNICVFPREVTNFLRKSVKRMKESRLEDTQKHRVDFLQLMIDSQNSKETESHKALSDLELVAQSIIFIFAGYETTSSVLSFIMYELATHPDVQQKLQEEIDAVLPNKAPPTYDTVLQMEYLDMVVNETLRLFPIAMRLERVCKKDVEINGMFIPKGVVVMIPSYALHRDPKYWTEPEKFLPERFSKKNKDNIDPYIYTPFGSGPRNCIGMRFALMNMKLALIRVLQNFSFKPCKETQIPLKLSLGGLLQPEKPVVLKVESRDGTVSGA

[12] = target: Voltage-gated inwardly rectifying potassium channel KCNH2 (Homo sapiens, UniProt Q12809); assay: Displacement of Tracer Red from human ERG by fluorescence polarization assay
Voltage-gated inwardly rectifying potassium channel KCNH2, sequence (Q12809 whole entry): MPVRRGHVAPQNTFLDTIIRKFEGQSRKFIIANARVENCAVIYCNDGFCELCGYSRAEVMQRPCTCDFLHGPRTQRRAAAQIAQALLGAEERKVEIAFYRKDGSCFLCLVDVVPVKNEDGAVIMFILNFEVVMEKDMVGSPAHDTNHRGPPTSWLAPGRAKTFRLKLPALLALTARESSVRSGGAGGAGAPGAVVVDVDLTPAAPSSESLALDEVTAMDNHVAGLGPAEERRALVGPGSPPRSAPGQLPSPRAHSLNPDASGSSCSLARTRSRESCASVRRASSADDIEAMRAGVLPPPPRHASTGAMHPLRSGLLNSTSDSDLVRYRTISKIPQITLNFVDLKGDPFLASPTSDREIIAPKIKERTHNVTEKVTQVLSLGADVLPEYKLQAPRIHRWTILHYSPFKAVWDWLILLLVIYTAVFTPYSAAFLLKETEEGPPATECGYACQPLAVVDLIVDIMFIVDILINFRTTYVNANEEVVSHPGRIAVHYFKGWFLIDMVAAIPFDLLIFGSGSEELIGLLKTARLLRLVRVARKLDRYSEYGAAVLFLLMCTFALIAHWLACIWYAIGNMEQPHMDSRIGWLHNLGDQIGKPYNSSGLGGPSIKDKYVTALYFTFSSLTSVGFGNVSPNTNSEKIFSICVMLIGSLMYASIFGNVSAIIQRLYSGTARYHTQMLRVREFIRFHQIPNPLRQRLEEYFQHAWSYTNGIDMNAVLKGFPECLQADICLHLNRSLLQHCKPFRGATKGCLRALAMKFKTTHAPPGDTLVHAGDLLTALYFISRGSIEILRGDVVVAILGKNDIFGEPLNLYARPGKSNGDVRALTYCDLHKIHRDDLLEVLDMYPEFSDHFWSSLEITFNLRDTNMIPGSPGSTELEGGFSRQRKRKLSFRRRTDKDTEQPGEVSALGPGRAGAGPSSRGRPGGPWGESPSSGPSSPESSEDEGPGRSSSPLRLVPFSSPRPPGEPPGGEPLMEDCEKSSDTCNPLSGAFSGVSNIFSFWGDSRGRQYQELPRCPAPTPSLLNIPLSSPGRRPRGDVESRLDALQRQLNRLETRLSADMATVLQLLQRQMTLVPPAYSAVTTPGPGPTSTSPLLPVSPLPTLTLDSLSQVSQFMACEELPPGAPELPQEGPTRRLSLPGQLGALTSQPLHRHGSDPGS

[13] = Cytotoxicity against human A549 cells after 48 hrs by Celltiter-glo assay; assay type: cell-based
[14] = Mitochondrial toxicity in human 786-O cells measured after 6 hrs by MitoTracker Red chloromethyl-X-rosamine based assay; assay type: cell-based, 786-0
[15] = target: Cytochrome P450 2C19 (Homo sapiens, UniProt P33261); assay: Inhibition of human CYP2C19 expressed in baculovirus infected insect cells using beetle D-luciferin as substrate preincubated for 30 mins followed by NADPH addition and measured after 30 mins by CYP450-Glo assay
Cytochrome P450 2C19, sequence (P33261 whole entry): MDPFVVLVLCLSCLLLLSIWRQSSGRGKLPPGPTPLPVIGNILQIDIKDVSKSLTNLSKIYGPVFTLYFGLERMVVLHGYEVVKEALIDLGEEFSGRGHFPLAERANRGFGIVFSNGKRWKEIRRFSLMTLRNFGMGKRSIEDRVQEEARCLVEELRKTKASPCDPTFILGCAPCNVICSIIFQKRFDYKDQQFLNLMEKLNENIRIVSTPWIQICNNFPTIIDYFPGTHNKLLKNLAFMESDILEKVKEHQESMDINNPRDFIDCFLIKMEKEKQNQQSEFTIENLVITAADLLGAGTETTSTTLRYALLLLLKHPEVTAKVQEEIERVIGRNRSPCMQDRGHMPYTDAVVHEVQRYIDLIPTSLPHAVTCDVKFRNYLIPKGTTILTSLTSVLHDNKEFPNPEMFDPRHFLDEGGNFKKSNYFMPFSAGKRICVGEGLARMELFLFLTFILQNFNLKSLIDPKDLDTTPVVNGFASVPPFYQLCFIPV

[16] = Selectivity ratio of IC50 for Leishmania major pteridine reductase 1 to IC50 for N-terminal His-tagged Trypanosoma brucei pteridine reductase 1
[17] = Cytotoxicity against human THP1 cells after 72 hrs by MTT assay; assay type: cell-based, THP-1; details: read-out: NOAEL
[18] = test system: Trypanosoma brucei; assay: Inhibition of N-terminal His-tagged Trypanosoma brucei pteridine reductase 1 at 50 uM using di-hydrobiopterine as substrate measured at 1 min interval for 50 mins in presence of NADPH relative to control; procedure, shortened: as §1

Row | SMILES | IC50 [1] | growth inhibition (GI) [2] | IC50 [3] | inhibition at 50 µM [4] | IC50 ([5]; read-out: IC50) | GI50 [6] | IC50 [7] | IC50 [8] | inhibition [9] | inhibition at 10 µM [10] | IC50 [11] | IC50 [12] | GI50 at 48 h [13] | IC50 at 6 h [14] | IC50 [15] | Ratio IC50 [16] | MNTC at 72 h [17] | inhibition [18] | IC50 [5] | also measured
1 | Nc1nc2ccc(C(=O)NCc3ccccc3N)cc2s1 | 13.9 µM | Non-Toxic | > 25 µM | 6.1% | 64.7 µM | > 25 µM | 10 to 25 µM | > 25 µM | > 60% | 8% | 10 to 25 µM | > 25 µM | > 25 µM | > 25 µM | > 25 µM | 2 to 100 | > 25 µM | > 60% | – | –
2 | Nc1nc2ccc(C(=O)NCCc3c[nH]c4ccccc34)cc2s1 | 23.3 µM | Non-Toxic | > 25 µM | 1.64% | – | > 25 µM | > 25 µM | > 25 µM | inactive | 27% | > 25 µM | > 25 µM | > 25 µM | > 25 µM | 10 to 25 µM | 2 to 100 | > 25 µM | > 60% | Not Active | –
3 | CS(=O)(=O)c1ccc2nc(N)sc2c1 | 34.2 µM | Non-Toxic | > 25 µM | 17.4% | 32.9 µM | > 25 µM | > 25 µM | > 25 µM | > 60% | 17% | > 25 µM | > 25 µM | > 25 µM | > 25 µM | > 25 µM | 2 to 100 | > 25 µM | > 60% | – | –
4 | Nc1nc2ccc(C(=O)N(Cc3ccccc3)Cc3ccc(Cl)c(Cl)c3)cc2s1 | 12 µM | Non-Toxic | < 10 µM | 62.1% | – | > 25 µM | < 10 µM | > 25 µM | inactive | 26% | < 10 µM | > 25 µM | > 25 µM | 10 to 25 µM | < 10 µM | 2 to 100 | > 25 µM | > 60% | Not Active | –
5 | COC(=O)C1CCN(C(=O)c2ccc(CS(=O)(=O)c3ccc4nc(N)sc4c3)cc2)CC1 | 24.3 µM | Non-Toxic | < 10 µM | – | 50 µM | > 25 µM | < 10 µM | > 25 µM | > 60% | – | < 10 µM | > 25 µM | > 25 µM | > 25 µM | < 10 µM | 2 to 100 | > 25 µM | > 60% | – | growth inhibition (GI) ([4]; trypanosoma cruzi, 50 µM): Non-Toxic; growth inhibition (GI) ([10]; trypanosoma brucei, 10 µM): Non-Toxic
6 | Nc1nc2c(C(=O)NCc3ccccc3)cc(O)c(O)c2s1 | 30.9 µM | Non-Toxic | > 25 µM | 5.85% | 30.1 µM | > 25 µM | < 10 µM | > 25 µM | > 60% | 15% | < 10 µM | > 25 µM | 10 to 25 µM | 10 to 25 µM | > 25 µM | 2 to 100 | > 25 µM | > 60% | – | –

— ChEMBL document CHEMBL4387708, “Enhancement of Benzothiazoles as Pteridine Reductase-1 Inhibitors for the Treatment of Trypanosomatidic Infections” (J Med Chem, 2019)
